In brackets after ≈: the same amount, converted by molar mass.
What was measured:
[1] = Stability in CD-1 mouse liver microsomes assessed as compound remaining measured after 1 hr; type: ADME, microsome; conditions: read-out: Stability
[2] = Stability in pooled human liver microsomes assessed as compound remaining measured after 1 hr; type: ADME, microsome; conditions: read-out: Stability
[3] = Cytotoxicity against human MRC5 SV2 cells after 72 hrs by resazurin dye based fluorescence assay; type: cell-based; conditions: Homo sapiens, MRC-5 SV2, 72 h
Method in brief: (§1)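 IC50 for growth inhibition of L. infantum, T. cruzi and T. brucei parasites, or for cytotoxicity toward human lung fibroblasts (MRC-5). Values are means of two or more independent experiments.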

[4] = system: Trypanosoma brucei brucei; experiment: Anti-parasitic activity against Trypanosoma brucei brucei Squib-427 after 72 hrs by resazurin dye based fluorescence assay; type: functional; method in brief: as §1
[5] = system: Leishmania infantum; experiment: Anti-parasitic activity against Leishmania infantum MHOM/MA(BE)/67 amastigotes infected in mouse primary peritoneal macrophages after 5 days by giemsa staining based microscopic method; type: functional; conditions: Leishmania infantum, MHOM/MA(BE)/67, 120 h; method in brief: as §1
[6] = system: Trypanosoma cruzi; experiment: Anti-parasitic activity against Trypanosoma cruzi Tulahuen CL2 infected in human MRC5 cells after 7 days by chlorophenol red […]-D-galactopyranoside dye based assay; type: functional, cell-based; method in brief: as §1
[7] = system: Mycobacterium tuberculosis; experiment: Anti-tubercular activity against Mycobacterium tuberculosis H37Rv ATCC 27294 after 7 days under aerobic condition by microplate alamar blue assay; type: functional; conditions: Mycobacterium tuberculosis, H37Rv ATCC 27294, 168 h; read-out: MIC
Method in brief: (§2)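 M. tuberculosis H37Rv MIC measured in two assays: aerobic growth by MABA and hypoxic exposure by LORA. Each value is the mean of ≥2 independent determinations.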

[8] = system: Mycobacterium tuberculosis; experiment: Anti-tubercular activity against Mycobacterium tuberculosis H37Rv ATCC 27294 after 10 days under hypoxic condition by low-oxygen recovery assay; type: functional; method in brief: as §2
[9] = system: Vero; experiment: Cytotoxicity against African green monkey Vero cells after 72 hrs by MTS/PMS assay; type: cell-based; conditions: Chlorocebus sabaeus
Method in brief: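 VERO mammalian cells exposed for 72 h. Cytotoxicity IC50 comes from a single test.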

[10] = system: Mycobacterium tuberculosis; experiment: Anti-tubercular activity against Mycobacterium tuberculosis infected in BALB/c mouse assessed as reduction in lung colony forming units at 100 mg/kg, po administered via gavage for 5 days each week for 3 weeks measured after 1 day post last dose relative to PA-824; type: functional
Method in brief: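 Mouse model of acute TB infection. Oral dosing at 100 mg/kg daily, 5 days per week, for 3 weeks. Read-out is fold reduction in lung CFU, expressed as a ratio to the fold CFU reduction from the reference nitroimidazole run alongside.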

[11] = Solubility in water at pH 7 after 15 mins by HPLC method; type: physicochemical; conditions: for solubility at 0.25 h: water, pH 7
Method in brief: (§3)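 Solubility measured at 20 °C by HPLC, in water (pH 7) or 0.1 M HCl (pH 1).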

[12] = Solubility in HCl at pH 1 after 15 mins by HPLC method; type: physicochemical; method in brief: as §3
[13] = Trypanosoma brucei, Squib-427, 72 h
[14] = Trypanosoma cruzi, Tulahuen CL2, MRC5, 168 h
[15] = Mycobacterium tuberculosis, H37Rv ATCC 27294, 240 h, read-out: MIC

Structure (SMILES)	IC50 [3] [µM]	IC50 [4, 13] [µM]	IC50 [5] [µM]	IC50 [6, 14] [µM]	MIC [7] [µM]	MIC [8, 15] [µM]	IC50 [9] [µM]	other results
O=[N+]([O-])c1cn2c(n1)OC[C@@H](COc1ccc(OC(F)(F)F)cc1)C2								remaining at 1 h [1]: 94%; remaining at 1 h [2]: 82%
CC1(COc2ccc(Oc3ccccc3)cc2)Cn2cc([N+](=O)[O-])nc2S1 (stereo not given)	> 64	> 64	> 64	0.14	0.76 (≈ 0.291 µg/mL)	5.3 (≈ 2.03 µg/mL)	> 128	
CC1(COc2ccc(OC(F)(F)F)cc2)Cn2nc([N+](=O)[O-])nc2S1(=O)=O (stereo not given)	0.42	2.1	1.3	1.3	2.2 (≈ 0.898 µg/mL)	27 (≈ 11 µg/mL)	46	
O=[N+]([O-])c1cn2c(n1)OC(COc1ccc(Oc3ccccc3)cc1)C2 (stereo not given)	19	> 64	3.4	3.1	0.96 (≈ 0.339 µg/mL)	> 128	> 128	
CC1(COCc2ccc(-c3ccc(F)cc3)cc2)Cn2cc([N+](=O)[O-])nc2S1 (stereo not given)	> 64	> 64	> 64	0.15	1.5 (≈ 0.599 µg/mL)	> 64		
CC1(COc2ccc(-c3ccc(OC(F)(F)F)cc3)cc2)Cn2cc([N+](=O)[O-])nc2O1 (stereo not given)								fold change (FC) [10]: 115; solubility ([11]; buffer, pH 7, 0.25 h): 0.41 µg/mL (≈ 0.942 µM)
CC1(COCc2ccc(OC(F)(F)F)cc2)Cn2cc([N+](=O)[O-])nc2[S+]1[O-] (stereo in doubt; 18)	> 64	> 64	> 64	1.6		> 128		
O=[N+]([O-])c1cn2c(n1)SC(COCc1ccc(OC(F)(F)F)cc1)C2 (stereo not given)	> 64	> 64	64	0.87	4.4 (≈ 1.65 µg/mL)	15 (≈ 5.63 µg/mL)	> 128	
CC1(COc2ccc(Oc3ccccc3)cc2)Cn2cc([N+](=O)[O-])nc2O1 (stereo not given)	> 64	28		1.9	0.79 (≈ 0.29 µg/mL)	24 (≈ 8.82 µg/mL)		
CC1(COCc2ccc(-c3ccc(OC(F)(F)F)cc3)cc2)Cn2cc([N+](=O)[O-])nc2S1 (stereo not given)	> 64	2.8	56	0.14	1.4 (≈ 0.652 µg/mL)	> 64		
C[C@]1(COc2ccc(N3CCC(Oc4ccc(OC(F)(F)F)cc4)CC3)cc2)Cn2cc([N+](=O)[O-])nc2O1								remaining at 1 h [1]: 87%; fold change (FC) [10]: 68; remaining at 1 h [2]: 71%
CC1(COc2ccc(N3CCC(Oc4ccc(OC(F)(F)F)cc4)CC3)cc2)Cn2cc([N+](=O)[O-])nc2S1 (stereo not given)	> 64	59	53	0.055	0.073 (≈ 0.0402 µg/mL)	71 (≈ 39.1 µg/mL)	> 128	solubility at 0.25 h [11]: 0.18 µg/mL (≈ 0.327 µM); solubility at 0.25 h [12]: 13 µg/mL (≈ 23.6 µM)
CC1(COCc2ccc(OC(F)(F)F)cc2)Cn2cc([N+](=O)[O-])nc2S1 (stereo not given)	> 64	56	57	0.67	0.24 (≈ 0.0934 µg/mL)	7.9 (≈ 3.08 µg/mL)		solubility at 0.25 h [11]: 2.4 µg/mL (≈ 6.16 µM)
CC1(COCc2ccc(-c3ccc(C(F)(F)F)cc3)cc2)Cn2cc([N+](=O)[O-])nc2S1 (stereo not given)	> 64	1.1	56	0.04	1.1 (≈ 0.494 µg/mL)	> 64		
O=[N+]([O-])c1cn2c(n1)SC(COc1ccc(OC(F)(F)F)cc1)C2 (stereo not given)	> 64	> 64	> 64	0.85	4.5 (≈ 1.63 µg/mL)	8.2 (≈ 2.96 µg/mL)	> 128	
CC1(COc2ccc(Oc3ccccc3)cc2)Cn2cc([N+](=O)[O-])nc2[S+]1[O-] (stereo in doubt; 39)	53		55				> 128	IC50 [4]: 0.36 µM; IC50 [6]: 0.19 µM; MIC [8]: >128 µM
CC1(COCc2ccc(OC(F)(F)F)cc2)Cn2cc([N+](=O)[O-])nc2O1 (stereo not given)								fold change (FC) [10]: 0.025; solubility at 0.25 h [11]: 11 µg/mL (≈ 29.5 µM)
CC1(COCc2ccc(OC(F)(F)F)cc2)Cn2cc([N+](=O)[O-])nc2S1(=O)=O (stereo not given)	> 64	> 64	> 64	0.97	> 128	21 (≈ 8.85 µg/mL)		

Source: ChEMBL document CHEMBL4028840, “6-Nitro-2,3-dihydroimidazo[2,1-b][1,3]thiazoles: Facile synthesis and comparative appraisal against tuberculosis and neglected tropical diseases” (Bioorg Med Chem Lett, 2017)
